T cruzi repl – blocks replication of Trypanosoma cruzi; inhibition, % (test concentration not listed); AID 1885; T. cruzi beta-gal in NIH3T3, luminescence, 90 h; 300,000 tested, 1.4% active;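 active = mean inhibition across valid replicates above about 55%, limit read from the data; inconclusive = mean below that limit but half or more replicates reach it; inactive = mean below it, under half of replicates reach it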;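 note: signal also drops with host cell toxicity which is not excluded here; 0% = plate median of DMSO wells and 100% = zero luminescence signal; higher percent means less beta-gal luminescence so fewer parasites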
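Incubation – ≥90 h infection period, 3 h prior cell attachment · System – NIH/3T3 fibroblasts plus reporter T. cruzi · Doses – compound pinned at 50 nL/well, DMSO · Read-out basis – percent inhibition of parasite-derived β-gal signal · Signal – luminescent β-galactosidase signal after 60 min lysis · Also added – 5000 T. cruzi trypomastigotes/well · Medium – Low-serum DMEM with 2% FBS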
Calb FLC – C. albicans growth modulation with fluconazole; 300,000 tested, 0.57% active; C. albicans CaCi-2 + fluconazole, Alamar Blue growth, 48 h; growth inhibition, % (test concentration not listed); AID 1979;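 active = growth inhibition above about 58% in most replicates, limit read from the data, passing the limit was not always enough; inconclusive = exactly half the replicates above a set limit; inactive = most replicates below a set limit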;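 note: all wells also contain fluconazole at 8 µg/ml as a sub-toxic cotreatment; 0% = median of DMSO wells and 100% = median of geldanamycin control wells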
CSC inhib – blocks cancer stem cells; cancer stem cell-like cells viability, luminescence; inhibition, % at 7.5 µM; 300,000 tested, 1.1% active; AID 2717; in the data active = inhibition above about 75%; inconclusive = no clear call, values can overlap the other calls; tested in HMLE shEcad cells
Mdm2-MdmX inh – disrupts the human Mdm2-MdmX interaction. SaOS-2 split-luciferase Mdm2/MdmX complementation, luminescence. inhibition, % at 8 µM. 330,000 tested, 3% active;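 active = inhibition of at least 50% at 8 µM in the primary screen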
Target sequence (O15151 whole entry, looked up): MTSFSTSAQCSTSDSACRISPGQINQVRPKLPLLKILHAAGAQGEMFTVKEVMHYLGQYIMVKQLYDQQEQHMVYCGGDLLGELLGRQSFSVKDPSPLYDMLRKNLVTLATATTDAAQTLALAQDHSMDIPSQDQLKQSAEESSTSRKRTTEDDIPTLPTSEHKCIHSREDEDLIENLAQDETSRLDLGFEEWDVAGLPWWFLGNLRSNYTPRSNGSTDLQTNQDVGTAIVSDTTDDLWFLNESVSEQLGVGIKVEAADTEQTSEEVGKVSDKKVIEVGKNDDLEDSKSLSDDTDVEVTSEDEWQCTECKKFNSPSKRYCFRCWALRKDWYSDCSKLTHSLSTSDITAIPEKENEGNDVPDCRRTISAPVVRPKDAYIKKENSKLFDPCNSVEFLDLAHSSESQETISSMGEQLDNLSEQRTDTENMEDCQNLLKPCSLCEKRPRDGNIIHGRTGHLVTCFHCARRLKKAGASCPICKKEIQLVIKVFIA
Target sequence (Q00987 whole entry, looked up): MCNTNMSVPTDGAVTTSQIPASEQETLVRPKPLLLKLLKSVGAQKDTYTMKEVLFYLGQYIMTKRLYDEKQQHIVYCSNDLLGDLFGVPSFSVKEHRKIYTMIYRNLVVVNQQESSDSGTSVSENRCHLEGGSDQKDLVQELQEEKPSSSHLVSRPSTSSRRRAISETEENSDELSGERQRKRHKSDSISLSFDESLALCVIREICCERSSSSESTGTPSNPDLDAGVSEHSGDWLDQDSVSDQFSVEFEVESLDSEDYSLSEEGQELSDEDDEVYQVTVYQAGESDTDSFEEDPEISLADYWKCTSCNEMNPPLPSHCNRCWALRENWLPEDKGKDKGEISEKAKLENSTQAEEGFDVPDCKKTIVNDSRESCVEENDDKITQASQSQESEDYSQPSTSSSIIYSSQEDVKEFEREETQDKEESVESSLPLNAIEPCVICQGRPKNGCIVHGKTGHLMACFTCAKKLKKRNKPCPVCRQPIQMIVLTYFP
Beta apoptosis – beta cell apoptosis inhibition; INS-1E cytokine-induced death, ATP luminescence, 48 h; percent of positive-control rescue, neutral wells zero; protection from apoptosis, % (test concentration not listed); 300,000 tested, 0.8% active; AID 435005;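 active = Every replicate reaches about 75%, or at least half do and their mean reaches it too, limit read from the data; inconclusive = At least half of replicates reach the limit but their mean does not; inactive = Under half of replicates reach the limit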;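 note: 0% = cytokine-treated negative control wells and 100% = positive control rescue; higher means more ATP so stronger rescue from cytokine killing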
NALP3 yeast inh – inhibitors of NALP3 inflammasome in yeast | Yeast reconstituted NLRP3/ASC/caspase-1, beta-gal luminescence, 24 h | inhibition, % at 10 µM | 330,000 tested, 0.39% active;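 active = inhibition of 50% or more; inactive = inhibition below 50%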;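 note: plate controls were induced DMSO wells for no effect and uninduced yeast grown without galactose for full effect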
The depositor's hits bear a star; u = inconclusive; x = not tested or not shown. Compounds with a hit are over-represented: about 5.3% of the library has one in this group of screens.

SMILES | T cruzi repl | Calb FLC | CSC inhib | Mdm2-MdmX inh | Beta apoptosis | NALP3 yeast inh
Cc1nc(Nc2ccc(S(=O)(=O)N3CCCCC3C)cc2)c2nnn(Cc3ccccc3)c2n1 (configuration not stated) | 64* | 3 | 6 | 25 | 76* | 1
N#Cc1cnc2ncnn2c1-c1ccccc1 | -6 | 20 | 22 | -4 | 0 | -21
Cn1cc(/C=C/c2cc[n+](C)cc2)c2cc(Cl)ccc21 | 50 | 82* | -9 | x | 95* | x
Cc1cc(C)cc(-n2c(N)c(C(=O)Nc3c(C)n(C)n(-c4ccccc4)c3=O)c3nc4ccccc4nc32)c1 | 56* | -5 | 12 | 39 | 39 | 6
CC1CCc2c(sc3ncn(CCO)c(=O)c23)C1 (configuration not stated) | -12 | 7 | -12 | -31 | 2 | 14
CC(C)(C)c1ccc(C(=O)NCCOc2ccccc2)cc1 | 3 | -18 | -1 | 43 | -4 | 34
O=C(Nc1ccc(OCC(=O)N2CCC(Cc3ccccc3)CC2)cc1)c1ccco1 | -29 | -27 | 44 | 21 | 98* | 14
Cc1ccccc1-c1ccc(CN2CCN(C)C(CCO)C2)cc1 (configuration not stated) | 58* | -11 | u | 0 | 5 | 12
Cc1ccc(N2C(=O)C3CC(c4ccccc4)=C4C5C=CC(C6C(=O)N(c7ccc(C)cc7C)C(=O)C56)C4C3C2=O)c(C)c1 (configuration not stated) | 59* | -4 | x | 4 | -1 | -4
Fc1ccccc1N1CCN(C2CCCN(Cc3cccc(C(F)(F)F)c3)C2)CC1 (configuration not stated) | 72* | -16 | 7 | 22 | x | 18
O=C(CSc1ncnc2[nH]ncc12)Nc1nc(-c2ccc(F)c(F)c2)cs1 | 17 | 60 | 9 | 20 | 11 | 2
Cc1nc(C(F)(F)F)c(C(=O)N/N=C(\N)c2ccccn2)s1 | -15 | 1 | 10 | 35 | 77* | 7
CCCCn1c(=N)n(CC(=O)C(C)(C)C)c2ccccc21 | 62* | -10 | -5 | -20 | 3 | 5
CCOC(=O)c1cnc(-c2ccccc2O)nc1Cl | 5 | 48 | -3 | 9 | -2 | 4
O=C(NCc1cccnc1)c1ccc(S(=O)(=O)N2CCCCC2)cc1 | -7 | 2 | -12 | 26 | x | 10
COc1ccc(-c2nn(-c3ccccc3)cc2C(=O)OCC(=O)c2ccc(C)c([N+](=O)[O-])c2)cc1 | 10 | 3 | 39 | 13 | 101* | 1
CCCCn1c(=O)c(CCC(=O)OCC(=O)NCc2ccc(OC)c(OC)c2)nc2ccccc21 | 8 | 77* | x | -19 | 1 | -2
CC1=NN(c2ccccc2)C(=O)/C1=C/C=C/C=C/N(C)C | 9 | -6 | 0 | 14 | 32 | 35
COc1ccccc1Nc1ncnc2c1c(C)c(C)n2CCCN(C)C | 58* | 31 | 1 | 44 | -3 | 23
CCC/C=N/Nc1nc2ccccc2s1 | 10 | -25 | -7 | -66 | 3 | 3
COC(=O)c1ccc(CN2CCN(CCC(C)C)C(CCO)C2)cc1 (configuration not stated) | 20 | -30 | 30 | -11 | 0 | 14
CN(Cc1ccccc1)C(=O)CSc1cc(=O)n(C)c2ccccc12 | 11 | 7 | 1 | 35 | -1 | 5
CC(=O)Nc1cccc(-c2nc3ccc(NC(C)=O)cc3s2)c1 | -7 | 6 | -2 | -133 | -3 | 13
CCCCCC(=O)Nc1cccc(C2=NOC3(C2)C[C@@H](C(N)=O)N(C(=O)c2ccc(Cl)cc2)C3)c1 (some centres not stated) | 60* | -1 | -10 | -1 | -21 | -6
CN1CCN(NC(=O)Nc2cccc(Cl)c2Cl)CC1 | 57* | -6 | 17 | 11 | -5 | 15
SMILES | T cruzi repl | Calb FLC | CSC inhib | Mdm2-MdmX inh | Beta apoptosis | NALP3 yeast inh
COc1ccccc1CNC(=O)CN1C(=O)C(C)N(c2ccc(C)cc2)C1=O (configuration not stated) | 0 | -1 | 5 | 32 | 5 | -10
CCOC(=O)N1CCN(C(=O)CSCC(=O)Nc2nc(-c3ccc(OC)cc3)cs2)CC1 | -2 | 40 | -8 | 0 | -9 | 7
O=C(CSc1nc2nc(-c3cccs3)cc(C(F)(F)F)c2c(=O)[nH]1)Nc1c(F)c(F)c(F)c(F)c1F | -8 | 23 | 88* | 41 | 14 | 9
O=C(NCc1cccnc1)c1ccc(NC(=O)c2ccc([N+](=O)[O-])cc2)cc1 | -23 | -24 | -2 | 28 | 104* | 22
CN=c1scc(-c2ccc(OC)cc2)n1/N=C(\C)c1cccnc1 | 58* | 17 | 10 | 11 | 10 | 18
CN(C)CCCNC(=O)CC1C[C@H](C(=O)N2CCOCC2)[C@@]2(CCC3CCCC3)c3[nH]c4ccccc4c3CCN2C1=O (some centres not stated) | x | x | x | 36 | -4 | -7
CC(=O)Nc1cccc(NC(=O)C2CCCN2C(=O)Nc2ccc(Cl)cc2)c1 (configuration not stated) | 4 | 114* | -14 | -4 | -4 | 4
CCOc1ccc(/C=N/NC(=O)c2nnn(-c3nonc3N)c2CN2CCC(C)CC2)cc1 | -3 | 18 | 8 | 3 | 0 | 1
C=CCn1c(O)c(N=NC(=S)Nc2ccc(OC)c(Cl)c2)c2ccccc21 | 57* | 45 | 44 | 34 | 57 | 25
Cn1c(-c2ccccc2)c(C(=O)CCl)c2ccccc21 | 71* | 45 | x | x | x | x
COc1ccccc1NC(=S)NC1CCCC1 | -22 | -1 | -6 | -7 | -6 | -7
CCC(CO)Oc1cc(NCc2ccc(Cl)cc2Cl)c2ncn(C(C)C)c2c1 (configuration not stated) | x | x | 111* | 37 | 7 | 13
Nc1nc(-c2ccccn2)nc(N)c1Cc1c(F)cccc1Cl | 57* | u | 5 | 43 | 96* | 21
COc1ccc(/C=C2/CCc3ccccc3C2=O)cc1CN1CCOCC1 | 57* | 17 | 5 | 2 | 1 | 30
CC(C)(C)OC(=O)N[C@@H](Cc1ccccc1)c1nnc(SCC(N)=O)o1 | 20 | 11 | -4 | 4 | -2 | 2
CC1(c2ccccc2Cl)NC(=O)N(CC(=O)NCc2ccc3c(c2)OCO3)C1=O (configuration not stated) | 1 | -17 | x | 5 | -1 | -3
CN(NC1OC(=O)c2ccccc21)c1c([N+](=O)[O-])cc(C(F)(F)F)cc1[N+](=O)[O-] (configuration not stated) | -22 | 1 | 6 | -1 | x | 21
COc1cccc(-c2ccc(-c3noc(-c4ccccc4F)n3)c(OC)n2)c1 | 4 | -10 | 32 | -7 | -1 | 12
Cc1csc2ncnc(NCCc3ccccn3)c12 | -26 | 98* | -9 | 1 | 79* | 12
CCCn1c2c(c(O)c(C(=O)Nc3nc(C)cs3)c1=O)CCCC2 | -14 | -10 | x | x | x | x
Cc1cccc(C)c1OCc1nc2ccccc2c(=O)n1/N=C/c1c[nH]c2ccccc12 | 69* | 1 | 23 | 23 | 10 | 6
